{
  "source": "ChEMBL document CHEMBL1128351",
  "about": "“A novel pyrrolidine analog of histamine as a potent, highly selective histamine H3 receptor agonist” (J Med Chem, 1995)",
  "key": {"[1]": {"target": "Histamine H3 receptor (Cavia porcellus, UniProt Q9JI35)", "sequence (Q9JI35 whole entry)": "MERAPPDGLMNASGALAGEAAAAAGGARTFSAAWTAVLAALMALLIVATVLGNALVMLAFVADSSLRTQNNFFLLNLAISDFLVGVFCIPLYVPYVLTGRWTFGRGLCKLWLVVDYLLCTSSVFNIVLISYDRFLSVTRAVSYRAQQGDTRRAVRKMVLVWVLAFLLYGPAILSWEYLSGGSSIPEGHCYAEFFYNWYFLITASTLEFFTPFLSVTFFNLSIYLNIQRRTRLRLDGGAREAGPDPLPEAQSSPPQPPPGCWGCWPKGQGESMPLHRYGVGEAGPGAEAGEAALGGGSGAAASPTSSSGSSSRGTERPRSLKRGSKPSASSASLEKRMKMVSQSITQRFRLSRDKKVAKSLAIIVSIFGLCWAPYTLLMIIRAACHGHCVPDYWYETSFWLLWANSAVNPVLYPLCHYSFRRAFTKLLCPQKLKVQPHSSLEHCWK", "test": "Binding affinity against Histamine H3 receptor", "how_it_was_run": "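H3 receptor binding Ki values are the mean of two independent experiments, with errors given as the range from the mean.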"}, "[2]": {"target": "Histamine H1 receptor (Cavia porcellus, UniProt P31389)", "sequence (P31389 whole entry)": "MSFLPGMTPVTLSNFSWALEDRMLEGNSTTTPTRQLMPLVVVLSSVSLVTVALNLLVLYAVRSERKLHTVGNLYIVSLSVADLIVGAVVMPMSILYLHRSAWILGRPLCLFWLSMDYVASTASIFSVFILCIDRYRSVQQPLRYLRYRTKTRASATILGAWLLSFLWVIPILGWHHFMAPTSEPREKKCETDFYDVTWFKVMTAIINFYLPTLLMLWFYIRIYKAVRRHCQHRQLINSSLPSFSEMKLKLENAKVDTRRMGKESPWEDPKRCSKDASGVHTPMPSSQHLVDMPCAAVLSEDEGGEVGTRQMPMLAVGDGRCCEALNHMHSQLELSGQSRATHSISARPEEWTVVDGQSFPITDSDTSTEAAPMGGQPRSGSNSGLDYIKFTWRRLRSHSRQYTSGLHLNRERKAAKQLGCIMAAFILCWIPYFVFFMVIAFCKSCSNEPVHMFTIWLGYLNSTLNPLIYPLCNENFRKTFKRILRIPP", "test": "Binding affinity against H1 receptor"}, "[3]": {"target": "Histamine H3 receptor (Cavia porcellus) (UniProt Q9JI35)", "sequence (Q9JI35 whole entry)": "as the sequence (Q9JI35 whole entry) above", "conditions": "Ileum, 1 uM"}, "[4]": {"target": "Histamine H1 receptor (Cavia porcellus) (UniProt P31389)", "sequence (P31389 whole entry)": "as the sequence (P31389 whole entry) above", "conditions": "Ileum, 10 uM"}, "[5]": {"target": "Histamine H3 receptor (Cavia porcellus) (UniProt Q9JI35)", "conditions": "Ileum"}, "[6]": {"test_system": "Cavia porcellus", "test": "Effective dose was tested in vivo for 50% inhibition by an electrically induced CNS hypertension model after iv administration.", "format": "functional", "how_it_was_run": "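H3 agonist activity was measured in a CNS hypertension model with intravenous dosing. Values are ED50 in mg/kg, or % of the activity of the reference H3 agonist at 0.3 mg/kg.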"}, "[7]": {"target": "Histamine H1 receptor (Cavia porcellus) (UniProt P31389)", "conditions": "Ileum"}, "[8]": {"test_system": "Cavia porcellus", "test": "Effective dose was tested in vivo for 50% inhibition by an H1 histamine-mediated bronchospasm after iv administration in guinea pig", "format": "functional", "conditions": "Bronchiole", "how_it_was_run": "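Given intravenously and measured in an H1 histamine-mediated bronchospasm model. Value is expressed as ED50 in mg/kg.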"}, "[9]": {"test_system": "Cavia porcellus", "test": "Effective dose was tested in vivo for 50% inhibition by an H1 histamine-mediated bronchospasm in guinea pig", "format": "functional", "conditions": "Bronchiole"}},
  "note": "The source made the active and inactive calls. The calls are words filed in the database; no cut-off is given here.",
  "data": [
    {"compound": "N[C@H]1CCC[C@@H]1c1cnc[nH]1", "note": "(racemic)", "values": [
      {"measurement": "Ki", "setting": "[1]", "result": 740, "unit": "nM"}
    ]},
    {"compound": "C[C@H](c1c[nH]cn1)[C@@H](C)N", "note": "(racemic)", "values": [
      {"measurement": "Ki", "setting": "[1]", "result": 0.8, "unit": "nM"}
    ]},
    {"compound": "C[C@]1(N)CCCC[C@@H]1c1c[nH]cn1", "note": "(racemic)", "values": [
      {"measurement": "Ki", "setting": "[1]", "result": "> 2000", "unit": "nM"}
    ]},
    {"compound": "C[C@@H]1NCC[C@H]1c1c[nH]cn1", "values": [
      {"measurement": "Ki", "setting": "[2]", "result": "> 10", "unit": "µM"},
      {"measurement": "Ki", "setting": "[1]", "result": 33, "unit": "nM"},
      {"measurement": "pD2", "setting": "[3]", "result": "inactive"}
    ]},
    {"compound": "C[C@H]1NCC[C@@H]1c1c[nH]cn1", "note": "[listing 1 of 2 here]", "values": [
      {"measurement": "pD2", "setting": "[4]", "result": "inactive"},
      {"measurement": "pD2", "setting": "[5]", "result": 7.1}
    ]},
    {"compound": "C[C@@H](N)[C@@H](C)c1c[nH]cn1", "note": "(racemic)", "values": [
      {"measurement": "Ki", "setting": "[1]", "result": 11, "unit": "nM"}
    ]},
    {"compound": "C[C@@]1(N)CCCC[C@@H]1c1cnc[nH]1", "note": "(racemic)", "values": [
      {"measurement": "Ki", "setting": "[1]", "result": "> 2000", "unit": "nM"}
    ]},
    {"compound": "C[C@@H](N)Cc1c[nH]cn1", "values": [
      {"measurement": "Ki", "setting": "[2]", "result": "> 10", "unit": "µM"},
      {"measurement": "ED50", "setting": "[6]", "result": 0.1, "unit": "mg/kg"},
      {"measurement": "Ki", "setting": "[1]", "result": 1.5, "unit": "nM"},
      {"measurement": "pD2", "setting": "[7]", "result": 5.4},
      {"measurement": "pD2", "setting": "[5]", "result": 8.2},
      {"measurement": "ED50", "setting": "[8]", "result": 1.7, "unit": "mg/kg"}
    ]},
    {"compound": "C[C@H]1NCC[C@@H]1c1c[nH]cn1", "note": "[listing 2 of 2 here]", "values": [
      {"measurement": "Ki", "setting": "[2]", "result": "> 10", "unit": "µM"},
      {"measurement": "ED50", "setting": "[6]", "result": 0.18, "unit": "mg/kg"},
      {"measurement": "ED50", "setting": "[9]", "result": "> 100", "unit": "mg/kg"},
      {"measurement": "Ki", "setting": "[1]", "result": 2.8, "unit": "nM"}
    ]},
    {"compound": "C[C@H]1NCC[C@@H]1c1c[nH]cn1", "note": "(racemic)", "values": [
      {"measurement": "Ki", "setting": "[1]", "result": 8.7, "unit": "nM"}
    ]}
  ]
}
